Measurements as given in ChEMBL document CHEMBL1135581, “Novel selective PDE4 inhibitors. 3. In vivo antiinflammatory activity of a new series of N-substituted cis-tetra- and cis-hexahydrophthalazinones” (J Med Chem, 2002).

Experiments:
Phosphodiesterase 4 = Phosphodiesterase 4 (Homo sapiens, UniProt P27815+Q08499+Q07343+Q08493); assay: Inhibitory concentration against phosphodiesterase 4 (PDE4) in cytosol of human neutrophils; format: protein assay
Mus musculus [1] = assay: Percent inhibition of arachidonic acid (AA) […], induced mouse ear edema after pretreatment at a concentration of 30 umol/kg (po); format: functional
How it was run: (§1)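 Female NMRI mice, 25–32 g, n = 8 per group. Compound in water (pH 6.5–7) given by gavage at 30 μmol/kg, 1 h before 3 mg arachidonic acid in 10 μL acetone applied to the right ear.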

Mus musculus [2] = assay: Percent inhibition of arachidonic acid induced mouse ear edema after 1 hr pretreatment with 30 uM/kg peroral dose; format: functional; how it was run: as §1
[3] = Inhibition of N-formyl-methionyl-leucyl-phenylalanine (fMLP)-stimulated production of reactive oxygen species (ROS) in human PMNL by 35% of control; format: functional
How it was run: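 PMNL isolated from citrated human blood (dextran sedimentation, ficoll, hypotonic lysis), 1.25 × 10^7 cells/mL. Buffer: HEPES saline with Mg/Ca, glucose, BSA, 10 μM luminol, 4 μM microperoxidase. […] IC35 by nonlinear regression. Two independent determinations in triplicate.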

[4] = Inhibition of LPS-stimulated tumor necrosis factor-alpha release by human whole blood; format: functional
How it was run: (§2)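 Heparinized venous human whole blood (8 U/mL) from healthy volunteers, preincubated 15 min at 37 °C with compound (0.001–10 μM final, 0.1% DMSO). Then stimulated with LPS (1 μg/mL final) for 4 h at 37 °C. Plasma TNFα measured by nonisotopic immunoassay. IC30 from concentration–inhibition curves by nonlinear regression. Means of two independent determinations in triplicate.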

[5] = Inhibition of LPS-stimulated Tumor necrosis factor alpha release by human whole blood; format: functional; how it was run: as §2

| SMILES | Log IC50 (Phosphodiesterase 4) | inhibition in vivo at 30 µmol/kg (Mus musculus [1]) [%] | other results |
| --- | --- | --- | --- |
| COc1ccc(C2=NN(C)C(=O)C3CCCCC23)cc1OC (centres undefined) | -6.8 |  |  |
| COc1ccc(C2=NN(Cc3cccc(C(=O)O)c3)C(=O)C3CCCCC23)cc1OC (centres undefined) | -7.9 | 18 |  |
| COc1ccc(C2=NN(Cc3cccc(O)c3)C(=O)C3CCCCC23)cc1OC (centres undefined) | -8 |  |  |
| COc1ccc(C2=NN(C/C=C/c3ccccc3)C(=O)C3CCCCC23)cc1OC (centres undefined) | -7.8 |  |  |
| COc1ccc(C2=NN(CCCCCC(=O)[O-])C(=O)C3CCCCC23)cc1OC.[Na+] (centres undefined) | -7.5 | 18 |  |
| COc1ccc(C2=NN(CCCCCCCC(=O)O)C(=O)C3CCCCC23)cc1OC (centres undefined) | -7.6 |  | Inhibition (Mus musculus [2]): 13% |
| COc1ccc(C2=NN(C(C)(C)C)C(=O)C3CCCCC23)cc1OC (centres undefined) | -7.9 |  |  |
| COc1ccc(C2=NN(C3CCCCC3)C(=O)C3CC=CCC23)cc1OC (centres undefined) | -9.2 | 13 |  |
| COc1ccc(C2=NN(C3CCCCCC3)C(=O)C3CC=CCC23)cc1OC (centres undefined) |  | 59 | pIC35 [3]: 6.82; pIC30 [4]: 7.05 |
| COc1ccc(C2=NN(C3CCSCC3)C(=O)C3CC=CCC23)cc1OC (centres undefined) | -8.9 |  |  |
| COc1ccc(C2=NN(C3C4CC5CC(C4)CC3C5)C(=O)C3CC=CCC23)cc1OC (centres undefined) | -9.4 | 51 | pIC35 [3]: 6.3; pIC30 [4]: 7.22 |
| COc1ccc(C2=NN(C3CCOCC3)C(=O)C3CC=CCC23)cc1OC (centres undefined) | -8.9 | 2 |  |
| COc1ccc(C2=NN(C3CCCCCC3)C(=O)C3CC=CCC23)c2c1OC1(CCCC1)C2 (centres undefined) |  | 49 |  |
| COc1ccc(C2=NN(CCN(C)C)C(=O)C3CCCCC23)cc1OC (centres undefined) | -6.5 |  |  |
| COc1ccc(C2=NN(CC#N)C(=O)C3CCCCC23)cc1OC (centres undefined) | -7.2 |  |  |
| COc1ccccc1CN1N=C(c2ccc(OC)c(OC)c2)C2CCCCC2C1=O (centres undefined) | -7.7 |  |  |
| COc1ccc(C2=NN(CC3CC3)C(=O)C3CC=CCC23)cc1OC (centres undefined) | -8.1 | 15 |  |
| COc1ccc(C2=NN(CCO)C(=O)C3CCCCC23)cc1OC (centres undefined) | -6.8 |  |  |
| COc1ccc(C2=NN(Cc3ccccc3O)C(=O)C3CCCCC23)cc1OC (centres undefined) | -8.1 |  |  |

| SMILES | Log IC50 (Phosphodiesterase 4) | inhibition in vivo at 30 µmol/kg (Mus musculus [1]) [%] | other results |
| --- | --- | --- | --- |
| COc1ccc(C2=NN(C3CCCCCCC3)C(=O)C3CC=CCC23)cc1OC (centres undefined) | -9.3 | 30 |  |
| COc1ccc(C2=NN(C3CCCCCC3)C(=O)C3CCCCC23)c2c1OC1(CCCC1)C2 (centres undefined) | -9.2 | 29 |  |
| CCN1N=C(c2ccc(OC)c(OC)c2)C2CCCCC2C1=O (centres undefined) | -7.4 |  |  |
| COc1ccc(C2=NN(C(C)C)C(=O)C3CCCCC23)cc1OC (centres undefined) | -8.6 | 14 |  |
| COc1ccc(C2=NN(CCCCCCN(C)C)C(=O)C3CCCCC23)cc1OC (centres undefined) | -7 |  |  |
| C#CCN1N=C(c2ccc(OC)c(OC)c2)C2CCCCC2C1=O (centres undefined) | -7.4 |  |  |
| COc1ccc(C2=NN(C3CCCC3)C(=O)C3CC=CCC23)cc1OC (centres undefined) | -9.3 | 19 |  |
| COc1ccc(C2=NN(Cc3ccc(C(=O)O)cc3)C(=O)C3CCCCC23)cc1OC (centres undefined) | -7.3 | 27 |  |
| COc1ccc(C2=NN(CCCOc3ccccc3)C(=O)C3CCCCC23)cc1OC (centres undefined) | -7.9 |  |  |
| COc1ccc(C2=NN(c3ccccc3)C(=O)C3CCCCC23)cc1OC (centres undefined) | -7.6 |  |  |
| CCCN1N=C(c2ccc(OC)c(OC)c2)C2CCCCC2C1=O (centres undefined) | -7.8 |  |  |
| COc1ccc(C2=NN(Cc3ccncc3)C(=O)C3CCCCC23)cc1OC (centres undefined) | -7.8 | 29 |  |
| COc1ccc(CN2N=C(c3ccc(OC)c(OC)c3)C3CCCCC3C2=O)cc1 (centres undefined) | -8.2 | 13 |  |
| COc1ccc(C2=NN(CCCCn3ccnc3)C(=O)C3CCCCC23)cc1OC (centres undefined) | -8 | 39 |  |
| COc1ccc(C2=NN(C3CCCCCC3)C(=O)C3CC=CCC23)c2c1OC(C)(C)C2 (centres undefined) |  | 54 | pIC30 [4]: 7.05 |
| COc1ccc(C2=NN(CC(=O)c3ccccc3)C(=O)C3CCCCC23)cc1OC (centres undefined) | -8 |  |  |
| COc1ccc(C2=NN(CC(=O)O)C(=O)C3CCCCC23)cc1OC (centres undefined) | -5.7 |  |  |
| COc1ccc(C2=NN(Cc3ccc(O)cc3)C(=O)C3CCCCC23)cc1OC (centres undefined) | -8 |  |  |
| COc1ccc(C2=NN(C3Cc4ccccc4C3)C(=O)C3CC=CCC23)cc1OC (centres undefined) | -9.1 |  |  |

| SMILES | Log IC50 (Phosphodiesterase 4) | inhibition in vivo at 30 µmol/kg (Mus musculus [1]) [%] | other results |
| --- | --- | --- | --- |
| COc1ccc(C2=NN(CCCCCCN)C(=O)C3CCCCC23)cc1OC (centres undefined) | -7.1 |  |  |
| COc1cc(CN2N=C(c3ccc(OC)c(OC)c3)C3CCCCC3C2=O)cc(OC)c1 (centres undefined) | -7.6 |  |  |
| COc1ccc(C2=NN(C3CCCC3)C(=O)C3CCCCC23)cc1OC (centres undefined) | -8.4 |  |  |
| COc1ccc(C2=NN(C3CCCCCC3)C(=O)C3CCCCC23)cc1OC (centres undefined) | -8.6 | 18 | pIC30 [5]: 7.3 |
| CCOC(=O)CN1N=C(c2ccc(OC)c(OC)c2)C2CCCCC2C1=O (centres undefined) | -7.2 |  |  |
| COc1ccc(C2=NN(CCCO)C(=O)C3CCCCC23)cc1OC (centres undefined) | -7.5 |  |  |
| COc1ccc(C2=NN(CCn3ccnc3)C(=O)C3CCCCC23)cc1OC (centres undefined) | -6.3 |  |  |
| COc1ccc(C2=NN(C(C)C)C(=O)C3CC=CCC23)cc1OC (centres undefined) | -8.9 | 15 |  |
| C=CCN1N=C(c2ccc(OC)c(OC)c2)C2CCCCC2C1=O (centres undefined) | -7.6 |  |  |
| COc1ccc(C2=NN(CCCCN(C)C)C(=O)C3CCCCC23)cc1OC (centres undefined) | -7 |  |  |
| COc1cccc(CN2N=C(c3ccc(OC)c(OC)c3)C3CCCCC3C2=O)c1 (centres undefined) | -8.5 | 8 |  |
| COc1ccc(C2=NN(CCc3ccccc3)C(=O)C3CCCCC23)cc1OC (centres undefined) | -7.6 |  |  |
| COc1ccc(C2=NN(Cc3ccccn3)C(=O)C3CCCCC23)cc1OC (centres undefined) | -7.6 |  |  |
| COC(=O)c1ccc(CN2N=C(c3ccc(OC)c(OC)c3)C3CCCCC3C2=O)cc1 (centres undefined) | -7.9 |  |  |
| COc1ccc(C2=NN(Cc3cccnc3)C(=O)C3CCCCC23)cc1OC (centres undefined) | -7.6 |  |  |
| COc1ccc([C@@H]2CNC(=O)C2)cc1OC1CCCC1 [(-)-ROLIPRAM] |  |  | Inhibition (Mus musculus [2]): 55% |
| COc1ccc([C@H](Cc2ccncc2)c2ccccc2)cc1OC1CCCC1 [CDP840] |  | 48 | pIC35 [3]: 7.2; pIC30 [4]: 4.82 |
| COc1ccc([C@]2(C#N)CC[C@@H](C(=O)O)CC2)cc1OC1CCCC1 [CILOMILAST] |  | 33 | pIC35 [3]: 7.04; pIC30 [4]: 4.89 |
